# Measurements taken from ChEMBL document CHEMBL1123250, “Chloroalanyl antibiotic peptides: antagonism of their antimicrobial effects by L-alanine and L-alanyl peptides in gram-negative bacteria” (1986).
# “And” between values parts separate entries of the source, which are not always exact repeats. Identical values can stand only once.
# Legend:
# Escherichia coli [1] = experiment: Compound was tested for antibacterial activity against Escherichia coli JSR-O at a concentration of 25 ug/mL; type: functional
# Summary of the method: (§1)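 Agar dilution in defined peptide susceptibility agar with L-Ala or L-Ala-L-Ala added at 25, 50, 100 or 500 µg/mL, and peptide in serial 2-fold dilutions. Inocula were grown overnight in the liquid susceptibility medium and diluted to about 1 x 10^7 cfu/mL, then replicator-spotted. Plates were incubated overnight at 37 °C. MIC was the lowest concentration allowing fewer than 10 colonies at 16-18 h.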
# Enterobacter cloacae [2] = experiment: Compound was tested for antibacterial activity at a concentration of 500 ug/mL against Enterobacter cloacae; type: functional; summary of the method: as §1
# Shigella flexneri [3] = experiment: Compound was tested for antibacterial activity against Shigella flexneri; type: functional
# Summary of the method: (§2)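 Agar dilution MIC on defined peptide susceptibility agar. Inoculum made by growing overnight in liquid peptide susceptibility medium, then diluting to about 1 × 10^7 cfu/mL. Applied by Steers replicator to plates carrying serial 2-fold peptide dilutions. Incubated overnight at 37 °C. MIC = lowest concentration allowing growth of fewer than 10 colonies after 16-18 h.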
# Klebsiella aerogenes [4] = experiment: Compound was tested for antibacterial activity at a concentration of 50 ug/mL against Enterobacter aerogenes; type: functional; summary of the method: as §1
# Escherichia coli [5] = experiment: Compound was tested for antibacterial activity at a concentration of 50 ug/mL against Escherichia coli ATCC; type: functional; summary of the method: as §1
# [6] = target: Alanine racemase, biosynthetic (Escherichia coli K-12) (UniProt P0A6B4); experiment: (§3) Compound was tested for enzyme activity at a concentration of 100 ug/mL against alanine racemase; per mg of protein
# Sequence of Alanine racemase, biosynthetic (Escherichia coli K-12) (P0A6B4 whole entry): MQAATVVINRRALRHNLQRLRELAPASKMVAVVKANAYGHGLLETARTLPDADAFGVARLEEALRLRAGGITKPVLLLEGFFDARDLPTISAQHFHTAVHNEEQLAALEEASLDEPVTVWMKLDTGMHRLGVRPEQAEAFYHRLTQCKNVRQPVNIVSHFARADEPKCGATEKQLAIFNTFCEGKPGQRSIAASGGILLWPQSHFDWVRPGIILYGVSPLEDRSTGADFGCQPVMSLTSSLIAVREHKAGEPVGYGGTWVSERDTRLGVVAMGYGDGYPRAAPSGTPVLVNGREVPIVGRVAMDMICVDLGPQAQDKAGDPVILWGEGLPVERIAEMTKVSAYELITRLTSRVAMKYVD
# Summary of the method: (§4)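 E. coli JSR-0 was grown at 37 °C in Davis-Mingioli medium with Met and Pro (50 µg/mL each) and Leu, Ile and Val (100 µg/mL each), plus 5% sucrose or 500 µg/mL L-Ala. Agent was added at about 100 Klett units, with 30 min more shaking. Cells were washed in phosphate/EDTA/PLP buffer pH 8.0 and sonicated. D→L racemase was coupled to L-alanine dehydrogenase (10 mM D-Ala, 5 mM NAD+, CHES pH 9.0, 37 °C), reading NADH at 340 nm.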
# Escherichia coli [7] = experiment: Compound was tested for enzyme activity at a concentration of 100 ug/mL against transaminase B; per mg of protein
# Summary of the method: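 E. coli JSR-0 was grown at 37 °C in supplemented Davis-Mingioli medium (Met and Pro; Leu, Ile and Val), with sucrose or L-Ala in some cultures. Agent was added at about 100 Klett units and cells harvested after 30 min. The sonicated homogenate was run with Tris pH 7.8, pyridoxal phosphate and α-ketoglutarate; L-valine started transamination at 37 °C. Timed aliquots were derivatised with 2,4-DNPH, and α-ketoisovalerate hydrazone was read at A430 against a standard curve.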
# Staphylococcus aureus [8] = experiment: Compound was tested for antibacterial activity at a concentration of 50 ug/mL against Staphylococcus aureus; type: functional; summary of the method: as §1
# [9] = tested on: Staphylococcus epidermidis; experiment: Compound was tested for antibacterial activity at a concentration of 50 ug/mL against Staphylococcus epidermidis; type: functional; summary of the method: as §1
# Klebsiella aerogenes [10] = experiment: Compound was tested for antibacterial activity against Enterobacter aerogenes at a concentration of 25 ug/mL; type: functional; summary of the method: as §1
# Enterococcus faecalis [11] = experiment: Compound was tested for antibacterial activity at a concentration of 500 ug/mL against Streptococcus faecalis; type: functional; summary of the method: as §1
# Enterococcus faecalis [12] = experiment: Compound was tested for antibacterial activity at a concentration of 100 ug/mL against Streptococcus faecalis; type: functional; summary of the method: as §1
# Enterococcus faecalis [13] = experiment: Compound was tested for antibacterial activity at a concentration of 50 ug/mL against Streptococcus faecalis; type: functional; summary of the method: as §1
# [14] = tested on: Staphylococcus epidermidis; experiment: (§5) Compound was tested for antibacterial activity at a concentration of 25 ug/mL against Staphylococcus epidermidis; type: functional; summary of the method: as §1
# Streptococcus pyogenes = experiment: Compound was tested for antibacterial activity against Streptococcus pyogenes; type: functional
# Summary of the method: (§6)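 Inoculum made from colonies grown overnight on chocolate or blood agar, resuspended in liquid medium to 10' cfu/mL. Applied by Steers replicator to serial 2-fold peptide dilutions. Incubated overnight at 37 °C under 7% CO2. MIC = lowest concentration giving fewer than 10 colonies at 16-18 h.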
# Escherichia coli [15] = experiment: (§7) Compound was tested for antibacterial activity at a concentration of 25 ug/mL against Escherichia coli ATCC; type: functional; summary of the method: as §1
# Klebsiella aerogenes [16] = experiment: (§8) Compound was tested for antibacterial activity at a concentration of 25 ug/mL against Enterobacter aerogenes; type: functional; summary of the method: as §1
# Staphylococcus aureus [17] = experiment: (§9) Compound was tested for antibacterial activity at a concentration of 25 ug/mL against Staphylococcus aureus; type: functional; summary of the method: as §1
# Escherichia coli [18] = experiment: Compound was tested for antibacterial activity at a concentration of 500 ug/mL against Escherichia coli ATCC; type: functional; summary of the method: as §1
# Escherichia coli [19] = experiment: (§10) Compound was tested for antibacterial activity at a concentration of 25 ug/mL against Escherichia coli JSR-O; type: functional; summary of the method: as §1
# Escherichia coli [20] = experiment: as §10; type: functional; summary of the method: as §1; remark: listed apart in the source
# Klebsiella aerogenes [21] = experiment: as §8; type: functional; summary of the method: as §1; remark: listed apart in the source
# Staphylococcus aureus [22] = experiment: as §9; type: functional; summary of the method: as §1; remark: listed apart in the source
# [23] = tested on: Staphylococcus epidermidis; experiment: as §5; type: functional; summary of the method: as §1; remark: listed apart in the source
# Shigella flexneri [24] = experiment: Compound was tested for antibacterial activity at a concentration of 50 ug/mL against Shigella flexneri; type: functional; summary of the method: as §1
# Escherichia coli [25] = experiment: as §7; type: functional; summary of the method: as §1; remark: listed apart in the source
# Escherichia coli [26] = experiment: Compound was tested for antibacterial activity at a concentration of 500 ug/mL against Escherichia coli JSR-O; type: functional; summary of the method: as §1
# Escherichia coli [27] = experiment: Compound was tested for antibacterial activity against Escherichia coli; type: functional; summary of the method: as §2
# [28] = target: Alanine racemase, biosynthetic (Escherichia coli K-12) (UniProt P0A6B4); experiment: as §3; summary of the method: as §4; remark: listed apart in the source
# Enterobacter cloacae [29] = experiment: Compound was tested for antibacterial activity at a concentration of 25 ug/mL against Enterobacter cloacae; type: functional; summary of the method: as §1
# Shigella flexneri [30] = experiment: Compound was tested for antibacterial activity at a concentration of 500 ug/mL against Shigella flexneri; type: functional; summary of the method: as §1
# Enterococcus faecalis [31] = experiment: (§11) Compound was tested for antibacterial activity at a concentration of 25 ug/mL against Streptococcus faecalis; type: functional; summary of the method: as §1
# Enterococcus faecalis [32] = experiment: Compound was tested for antibacterial activity against Streptococcus faecalis at a concentration of 25 ug/mL; type: functional; summary of the method: as §1
# Shigella flexneri [33] = experiment: Compound was tested for antibacterial activity against Shigella flexneri at a concentration of 25 ug/mL; type: functional; summary of the method: as §1
# Enterobacter cloacae [34] = experiment: Compound was tested for antibacterial activity at a concentration of 50 ug/mL against Enterobacter cloacae; type: functional; summary of the method: as §1
# Shigella flexneri [35] = experiment: (§12) Compound was tested for antibacterial activity at a concentration of 25 ug/mL against Shigella flexneri; type: functional; summary of the method: as §1
# Escherichia coli [36] = experiment: Compound was tested for antibacterial activity at a concentration of 50 ug/mL against Escherichia coli JSR-O; type: functional; summary of the method: as §1
# Escherichia coli [37] = experiment: Compound was tested for antibacterial activity at a concentration of 100 ug/mL against Escherichia coli JSR-O; type: functional; summary of the method: as §1
# Shigella flexneri [38] = experiment: as §12; type: functional; summary of the method: as §1; remark: listed apart in the source
# Klebsiella aerogenes [39] = experiment: Compound was tested for antibacterial activity at a concentration of 500 ug/mL against Enterobacter aerogenes; type: functional; summary of the method: as §1
# Staphylococcus aureus [40] = experiment: (§13) Compound was tested for antibacterial activity against Staphylococcus aureus at a concentration of 25 ug/mL; type: functional; summary of the method: as §1
# [41] = tested on: Staphylococcus epidermidis; experiment: as §13; type: functional; summary of the method: as §1
# Enterococcus faecalis [42] = experiment: as §11; type: functional; summary of the method: as §1; remark: listed apart in the source
# Streptococcus agalactiae = experiment: Compound was tested for antibacterial activity against Streptococcus agalactiae; type: functional; summary of the method: as §6
structure (smiles),measurement,setting,value
N[C@@H](CCl)C(=O)N[C@@H](CCl)C(=O)O,MIC,Escherichia coli [1],3.12 µg/mL
same,MIC,Enterobacter cloacae [2],> 100 µg/mL
same,MIC,Shigella flexneri [3],3.25 µg/mL
same,MIC,Klebsiella aerogenes [4],> 100 µg/mL
same,MIC,Escherichia coli [5],> 100 µg/mL
same,Activity,[6],0.19 µM/min
same,Activity,Escherichia coli [7],0.13 µM/min and 0.11 µM/min
same,MIC,Staphylococcus aureus [8],6.25 µg/mL
same,MIC,[9],6.25 µg/mL
same,MIC,Klebsiella aerogenes [10],6.25 µg/mL
same,MIC,Enterococcus faecalis [11],> 100 µg/mL
same,MIC,Enterococcus faecalis [12],> 100 µg/mL
same,MIC,Enterococcus faecalis [13],> 100 µg/mL
same,MIC,[14],0.05 µg/mL
same,MIC,Streptococcus pyogenes,3.12 µg/mL
same,MIC,Escherichia coli [15],3.12 µg/mL
same,MIC,Klebsiella aerogenes [16],12.5 µg/mL
same,MIC,Staphylococcus aureus [17],0.05 µg/mL
same,MIC,Escherichia coli [18],> 100 µg/mL
same,MIC,Escherichia coli [19],> 100 µg/mL
same,MIC,Escherichia coli [20],6.25 µg/mL
same,MIC,Klebsiella aerogenes [21],> 100 µg/mL
same,MIC,Staphylococcus aureus [22],0.39 µg/mL
same,MIC,[23],0.39 µg/mL
same,MIC,Shigella flexneri [24],> 100 µg/mL
same,MIC,Escherichia coli [25],> 100 µg/mL
same,MIC,Escherichia coli [26],> 100 µg/mL
same,MIC,Escherichia coli [27],12.5 µg/mL
same,Activity,[28],0.85 µM/min
same,MIC,Enterobacter cloacae [29],> 100 µg/mL
same,MIC,Shigella flexneri [30],> 100 µg/mL
same,MIC,Enterococcus faecalis [31],> 100 µg/mL
same,MIC,Enterococcus faecalis [32],> 100 µg/mL
same,MIC,Shigella flexneri [33],1.56 µg/mL
same,MIC,Enterobacter cloacae [34],> 100 µg/mL
same,MIC,Shigella flexneri [35],3.12 µg/mL
same,MIC,Escherichia coli [36],> 100 µg/mL
same,MIC,Escherichia coli [37],>100 µg/mL
same,MIC,"Escherichia coli [37]; Escherichia coli, read-out: MIC",50 µg/mL
same,MIC,Shigella flexneri [38],> 100 µg/mL
same,MIC,Klebsiella aerogenes [39],> 100 µg/mL
same,MIC,Staphylococcus aureus [40],0.05 µg/mL
same,MIC,[41],0.05 µg/mL
same,MIC,Enterococcus faecalis [42],> 100 µg/mL
same,MIC,Streptococcus agalactiae,1.56 µg/mL
